The record followed here is ChEMBL document CHEMBL1126204, “Nucleic acid related compounds. 74. Synthesis and biological activity of 2'(and 3')-deoxy-2'(and 3')-methylenenucleoside analogues that function as mechanism-based inhibitors of S-adenosyl-L-homocysteine hydrolase and/or ribonucleotide reductase” (J Med Chem, 1992).

Assay [1] relates to Raji. The assay can be described thus: Inhibition of human tumor B-lymphoblast Raji/O cell proliferation. The assay is classed as functional, cell-based. The gist of the method: (§1)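 Human Molt/4F, MT-4, and Raji cells (wild-type, TK⁻ or dCK⁻) in RPMI-1640 with 10% inactivated FCS, 2 mM L-glutamine and 0.075% NaHCO₃, seeded at 7.5 × 10⁵ cells/mL with compound (0.001–500 µM). Incubated 3 days at 37 °C in humidified CO₂; viable cells counted by Coulter counter. IC₅₀ = 50% reduction in viable cells; means of 2–4 independent experiments.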

In assay [2] the test system is Raji. In words: Inhibition of human tumor B-lymphoblast Raji/TK-(thymidine kinase deficient) cell proliferation. In kind it is functional, cell-based. The method, boiled down:
as §1

Assay [3] deals with Raji. In words: Inhibition of human tumor B-lymphoblast Raji/dCK-(dcyd kinase deficient) cell proliferation. The assay is classed as functional, cell-based. The gist of the method:
as §1

In assay [4] the test system is L1210. In words: In vitro inhibition of L1210 (murine leukemia) cell proliferation. In kind it is functional, cell-based. The settings on record: Mus musculus. The method, boiled down:
(§2)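 Murine FM3A or L1210 cells in Eagle's MEM with 10% inactivated FCS, 2 mM L-glutamine and 0.075% NaHCO₃, seeded at 5 × 10⁵ cells/mL with compound (0.001–500 µM). After 2 days at 37 °C in humidified CO₂, viable cells were counted with a Coulter counter. IC₅₀ = 50% fewer viable cells; mean of 2–4 experiments.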

Assay [5] deals with L1210. In words: Concentration required to inhibit the proliferation of L1210 murine leukemia cell line by 50% in presence of exogenous nucleoside (d)Thd (5 ug/mL). In kind it is functional, cell-based. As to conditions: Mus musculus. The gist of the method: (§3)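 L1210 murine leukemia cells in Eagle's MEM with 10% inactivated fetal calf serum, 2 mM L-glutamine and 0.075% NaHCO₃. 5 × 10⁵ cells/mL were exposed to test compound (0.001–500 µM) together with the stated exogenous nucleoside at subtoxic level. Incubated 2 days at 37 °C in humidified CO₂. Viable cells were counted by Coulter counter. IC₅₀ = 50% reduction in viable cell number; mean of 2–4 independent experiments.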

The test system of assay [6] is L1210. In words: Concentration required to inhibit the proliferation of L1210 murine leukemia cell line by 50% in presence of exogenous nucleoside dCyd (500 ug/mL). In kind it is functional, cell-based. The settings on record: Mus musculus. The gist of the method: as §3
Assay [7] has as its system L1210. The assay can be described thus: Concentration required to inhibit the proliferation of L1210 murine leukemia cell line by 50% in presence of exogenous nucleoside dUrd (125 ug/mL). The assay is classed as functional, cell-based. The settings on record: Mus musculus. The method, boiled down: as §3
Assay [8] relates to L1210. The assay can be described thus: Antitumor activity in mice bearing L1210 murine leukemia cell line at a dose of 100 mg/kg/day. The assay is classed as functional, Mus musculus. The gist of the method: (§4)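 DBA/2 mice (20 g) inoculated ip with 10⁶ L1210 leukemia cells; test agent given ip once daily for 5 successive days beginning 1 day after inoculation, dissolved in Eagle's MEM containing 2.5% Tween (250 μL injection). Untreated tumor-bearing controls; read-out mean survival time in days, 7–15 mice per group.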

Assay [9] deals with L1210. In words: Antitumor activity in mice bearing L1210 murine leukemia cell line at a dose of 50 mg/kg/day. The assay is classed as functional, Mus musculus. The gist of the method: as §4
Assay [10] can be described thus: In vitro inhibition of Molt/4f (Human T-lymphoblast) cell proliferation. In kind it is functional. The gist of the method: as §1
Assay [11] is described as follows: In vitro inhibition of FM3A (murine carcinoma) cell proliferation. The assay is classed as functional. As to conditions: Mus musculus. The method, boiled down:
as §2

For assay [12], the species on record is Homo sapiens. The assay can be described thus: Concentration required to inhibit the proliferation of human T-lymphocyte CEM/dCK-(dcyd kinase deficient) cells by 50%. In kind it is functional. The method, boiled down:
(§5)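 Wild-type CEM and kinase-deficient sublines (AK⁻, dCK⁻, AK⁻/dCK⁻) grown in RPMI-1640 with 10% inactivated FCS, 2 mM L-glutamine and 0.075% NaHCO₃. Cells were exposed to compound at 0.001–500 µM for 3 days at 37 °C in humidified CO₂. Viable cells counted by Coulter counter; IC₅₀ = 50% reduction in viable cells. Mean of 2–4 independent experiments.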

Assay [13] is filed under the species Homo sapiens. The assay can be described thus: Concentration required to inhibit the proliferation of human T-lymphocyte CEM/o cells by 50%. In kind it is functional. The gist of the method:
as §5

The subject of assay [14] is MT4. The assay can be described thus: In vitro inhibition of MT-4 (Human T-lymphocyte) cell proliferation. In kind it is functional, cell-based. The gist of the method: as §1

`C=C1C(n2ccc(N)nc2=O)O[C@H](CO)[C@@H]1O` (some centres undefined): the half-inhibitory concentration (IC50) in [1] was found to be 25 nM; in assay [2] it was 35 nM; in [3], 31000 nM; in assay [4] it was 2000 nM; in [5], 1180 nM; in assay [6], 475000 nM. Also, the 50% inhibitory concentration (IC50) amounted to 1470 nM in assay [7]; 110 nM in [10]; 11000 nM in assay [11]; 60000 nM in assay [12]; 46 nM in assay [13]; 190 nM in assay [14]. Also, the Mean survival time in [8] was determined as 15.6 days; in assay [9], 12 days.
